Calls of active or inactive are those of the source. The rule behind the calls is not given here.
Experiments:
KB [1] = test: Cytotoxicity against human KB cells at 1 uM after 72 hrs; type: functional, cell-based
In short: (§1)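 KB cells exposed to compounds for 72 h, with DMSO-only cells as control. Proliferation was read with CellTiter 96 Aqueous One reagent and expressed as % inhibition of proliferation relative to the DMSO control, as mean ± SE of triplicate.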

Plasmodium falciparum = test: Antiplasmodial activity against Plasmodium falciparum by LDH assay; type: functional, organism-based
KB [2] = test: Cytotoxicity against human KB cells after 72 hrs; type: functional, cell-based; in short: as §1

IC50 (Plasmodium falciparum) [nM] | SMILES | Activity (KB [1]) | IC50 (KB [2]) [nM]
 | CC/C=C/C1=C2N=C(N)N[C@H]3CC[C@@H](C[C@@H]1C)[C@@H]23 | inactive | 
 | CCC/C=C\C[C@@H]1c2nc(N)nc3c2[C@@H](CC3)C[C@H]1CCC (relative stereo) | inactive | 
20700 | CCC/C=C\C[C@H]1c2nc(N)nc3c2[C@@H](CC3)C[C@H]1C | inactive | 
 | CCC/C=C\C[C@@H]1c2nc(N)nc3c2[C@@H](CC3)C[C@H]1C | inactive | 
2400 | CCC[C@@H]1C[C@@H]2CC[C@@H]3NC(N)=NC(=C1CC)[C@H]23 (relative stereo) | inactive | 
 | CCC/C=C\C[C@H]1c2nc(N)nc3c2[C@@H](CC3)C[C@H]1CCC | inactive | 
 | CCCCCCC1=C2N=C(N)N[C@H]3CC[C@@H](C[C@H]1CCC)[C@@H]23 | inactive | 
 | CCC/C=C\CC1=C2N=C(N)N[C@H]3CC[C@@H](C[C@H]1C)[C@@H]23 (relative stereo) |  | 1000
 | CCCC[C@@H]1c2nc(N)nc3c2[C@@H](CC3)C[C@H]1CCC | inactive | 

Reference: ChEMBL document CHEMBL3259624, “Netamines H-N, tricyclic alkaloids from the marine sponge Biemna laboutei and their antimalarial activity” (J Nat Prod, 2014)
